Results: publication PMC12705676 (Scientific Reports, 2025)
“Also recorded” adds a separate entry of the source.

Columns and labels:
[1] = test system: HT-29 (human colorectal adenocarcinoma); assay: SRB cytotoxicity assay, HT-29 cells; format: cell-based; details: for IC50: Homo sapiens, HT-29, 72 h, read-out: IC50 HT-29; for Selectivity index (SI) HT-29: IC50 in GES-1 / IC50 in HT-29
In short: (§1)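 Cells plated at 3 × 10³ per well and left 24 h to attach at 37 °C, 5% CO₂. Test compound at 0–100 µM from ethanol stocks (1% final ethanol) for 72 h. Fixation in TCA (10% final), staining with 0.1% SRB, dye solubilized in 10 mM Tris, A540. Viability relative to 1% ethanol vehicle. IC50 from a four-parameter logistic fit with 95% CI; triplicate, three independent runs, mean ± SD. SI = IC50 in GES-1 divided by IC50 in the cancer line.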

[2] = test system: mitochondrial membrane permeability of cancer cell line; assay: Mitochondrial membrane permeability by flow cytometry; format: cell-based, human; details: 48 h, Rhodamine 123, flow cytometry
[3] = ABTS radical scavenging assay; format: biochemical; details: read-out: ABTS IC50; concentration to scavenge 50% of radicals, mean ± SD
In short: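 ABTS radical cation generated by reacting ABTS with potassium persulfate, then diluted to an absorbance of about 0.700 at 732 nm. Test compound at several concentrations was mixed with the ABTS⁺ solution and the fall in absorbance recorded. Percent scavenging was calculated against a solvent control, with ascorbic acid as reference antioxidant. Three independent experiments in triplicate, mean ± SD.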

[4] = test system: AGS (human gastric adenocarcinoma); assay: SRB cytotoxicity assay, AGS cells; format: cell-based; details: for IC50: Homo sapiens, AGS, 72 h, read-out: IC50 AGS; for Selectivity index (SI) AGS: IC50 in GES-1 / IC50 in AGS
In short: as §1

[5] = test system: PC-3 (human prostate cancer); assay: SRB cytotoxicity assay, PC-3 cells; format: cell-based; details: for IC50: Homo sapiens, PC-3, 72 h, read-out: IC50 PC-3; for Selectivity index (SI) PC-3: IC50 in GES-1 / IC50 in PC-3
In short: as §1

Hemolysis assay = format: cell-based, human; details: human, washed human red blood cells, Hemolysis (%), 30 min, 37 °C
In short: (§2)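 Donor blood was collected in EDTA. RBCs were pelleted at 500 × g for 10 min, washed three times in PBS and resuspended in PBS. Cells were exposed to test compound at 10–300 µg/mL for 30 min at 37 °C with gentle agitation, then spun at 1000 × g for 5 min; supernatant hemoglobin was read at 540 nm. Deionized water defined 100% and PBS 0% hemolysis. Triplicate, three independent repeats.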

human erythrocytes = assay: Hemolysis assay; format: cell-based; details: for Hemolysis, result in words: 10–300 µg/mL; for Hemolysis (%): 30 min, 37 °C
In short: as §2

For `CC1(C)C2CC[C@]1(C)C(=O)/C2=C/c1cccs1` [Compound 5, (1S,3E)-1,7,7-trimethyl-3-[(thiophen-2-yl)methylidene]bicyclo[2.2.1]heptan-2-one], the IC50 [1] was 87.5 ± 0.5 µM, the “Selectivity index (SI) HT-29” value [1] was 2.1 and the “Effect on mitochondrial membrane potential” value (from here on “Effect”) [2] was “loss of the mitochondrial membrane potential”. The IC50 [3] was 1301 ± 2.4 µM, the IC50 [4] was 43.2 ± 0.3 µM and the “Selectivity index (SI) AGS” value [4] was 4.2. For the same molecule, the IC50 [5] was 63.57 ± 0.6 µM, the “Selectivity index (SI) PC-3” value [5] was 3.0 and the hemolysis at 30 min, 10 µg/mL (Hemolysis assay) was 0%. The hemolysis at 30 min, 25 µg/mL (Hemolysis assay) was 0%, the hemolysis at 30 min, 50 µg/mL (Hemolysis assay) was 1.1% and the hemolysis at 30 min, 100 µg/mL (Hemolysis assay) was 3.11%. The hemolysis at 30 min, 200 µg/mL (Hemolysis assay) was 7.4% and the hemolysis at 30 min, 300 µg/mL (Hemolysis assay) was 13.8%.
For `CC1(C)C2CC[C@]1(C)C(=O)/C2=C/c1ccco1` [Compound 3, (1S,3E)-3-[(furan-2-yl)methylidene]-1,7,7-trimethylbicyclo[2.2.1]heptan-2-one], the IC50 [1] was > 100 µM, the “Effect” value [2] was “loss of the mitochondrial membrane potential” and the IC50 [3] was 953 ± 1.5 µM. For the same molecule, the IC50 [4] was 99.9 ± 0.2 µM, the “Selectivity index (SI) AGS” value [4] was 1.85 and the IC50 [5] was > 100 µM. The “Hemolysis, result in words” value (human erythrocytes) was “concentration dependent increase in hemolysis”, the hemolysis at 30 min, 10 µg/mL (Hemolysis assay) was 6.75% and the hemolysis at 30 min, 25 µg/mL (Hemolysis assay) was 8.31%. It also gave a hemolysis at 30 min, 50 µg/mL (Hemolysis assay) of 17.9%, a hemolysis at 30 min, 100 µg/mL (Hemolysis assay) of 23.6% and a hemolysis at 30 min, 200 µg/mL (Hemolysis assay) of 28.2%. The hemolysis at 30 min, 300 µg/mL (Hemolysis assay) was 35.3%.
For `CC1(C)C2CC[C@]1(C)C(=O)/C2=C/c1ccsc1` [Compound 11, (1S,3E)-1,7,7-trimethyl-3-[(thiophen-3-yl)methylidene]bicyclo[2.2.1]heptan-2-one], the IC50 [3] was 1396 ± 3.8 µM, the hemolysis at 30 min, 10 µg/mL (Hemolysis assay) was 0% and the hemolysis at 30 min, 25 µg/mL (Hemolysis assay) was 0.77%. The hemolysis at 30 min, 50 µg/mL (Hemolysis assay) was 5.25%, the hemolysis at 30 min, 100 µg/mL (Hemolysis assay) was 7.2% and the hemolysis at 30 min, 200 µg/mL (Hemolysis assay) was 11.2%. It also gave a hemolysis at 30 min, 300 µg/mL (Hemolysis assay) of 13.2%.
For `CC1(C)C2CC[C@]1(C)C(=O)/C2=C/c1cc2ccccc2o1` [Compound 9, (1S,3E)-3-[(1-benzofuran-2-yl)methylidene]-1,7,7-trimethylbicyclo[2.2.1]heptan-2-one], the IC50 [1] was 76.3 ± 0.2 µM, the “Selectivity index (SI) HT-29” value [1] was 3.0 and the “Effect” value [2] was “loss of the mitochondrial membrane potential”. For the same molecule, the IC50 [3] was 954.7 ± 2.7 µM, the IC50 [4] was 31.8 ± 0.4 µM and the “Selectivity index (SI) AGS” value [4] was 7.0. The IC50 [5] was 97 ± 0.2 µM, the “Selectivity index (SI) PC-3” value [5] was 2.3 and the hemolysis at 30 min, 10 µg/mL (Hemolysis assay) was 2.01%. The hemolysis at 30 min, 25 µg/mL (Hemolysis assay) was 3.31%, the hemolysis at 30 min, 50 µg/mL (Hemolysis assay) was 6.36% and the hemolysis at 30 min, 100 µg/mL (Hemolysis assay) was 8.05%. For the same molecule, the hemolysis at 30 min, 200 µg/mL (Hemolysis assay) was 12.9% and the hemolysis at 30 min, 300 µg/mL (Hemolysis assay) was 13.4%.
For `CC1(C)C2CC[C@@]1(C)C(=O)/C2=C/c1cccs1` [Compound 6, (1R,3E)-1,7,7-trimethyl-3-[(thiophen-2-yl)methylidene]bicyclo[2.2.1]heptan-2-one], the IC50 [1] was > 100 µM, the IC50 [3] was 1082 ± 1.7 µM and the IC50 [4] was > 100 µM. For the same molecule, the IC50 [5] was > 100 µM, the “Hemolysis, result in words” value (human erythrocytes) was “concentration dependent increase in hemolysis” and the hemolysis at 30 min, 10 µg/mL (Hemolysis assay) was 6.36%. It also gave a hemolysis at 30 min, 25 µg/mL (Hemolysis assay) of 7.07%, a hemolysis at 30 min, 50 µg/mL (Hemolysis assay) of 16.8% and a hemolysis at 30 min, 100 µg/mL (Hemolysis assay) of 21.6%. It also gave a hemolysis at 30 min, 200 µg/mL (Hemolysis assay) of 26.7% and a hemolysis at 30 min, 300 µg/mL (Hemolysis assay) of 29%.
`O=C1O[C@H]([C@@H](O)CO)C(O)=C1O` [AA, Ascorbic acid, reference compound] gave an IC50 [3] of 141 ± 3.5 µM.
For `CC1(C)C2CC[C@@]1(C)C(=O)/C2=C/c1ccco1` [Compound 4, (1R,3E)-3-[(furan-2-yl)methylidene]-1,7,7-trimethylbicyclo[2.2.1]heptan-2-one], the IC50 [1] was > 100 µM, the IC50 [3] was 1004 ± 2 µM and the IC50 [4] was > 100 µM. For the same molecule, the IC50 [5] was > 100 µM, the “Hemolysis, result in words” value (human erythrocytes) was “concentration dependent increase in hemolysis; also recorded: significant hemolysis” and the hemolysis at 30 min, 10 µg/mL (Hemolysis assay) was 15.7%. It also gave a hemolysis at 30 min, 25 µg/mL (Hemolysis assay) of 18.2%, a hemolysis at 30 min, 50 µg/mL (Hemolysis assay) of 20.1% and a hemolysis at 30 min, 100 µg/mL (Hemolysis assay) of 31.8%. It also gave a hemolysis at 30 min, 200 µg/mL (Hemolysis assay) of 41.5% and a hemolysis at 30 min, 300 µg/mL (Hemolysis assay) of 49.7%.
For `CC1(C)C2CC[C@@]1(C)C(=O)/C2=C/c1cc2ccccc2o1` [Compound 10, (1R,3E)-3-[(1-benzofuran-2-yl)methylidene]-1,7,7-trimethylbicyclo[2.2.1]heptan-2-one], the IC50 [1] was > 100 µM, the IC50 [3] was 1146 ± 3.7 µM and the IC50 [4] was > 100 µM. For the same molecule, the IC50 [5] was > 100 µM, the hemolysis at 30 min, 10 µg/mL (Hemolysis assay) was 0% and the hemolysis at 30 min, 25 µg/mL (Hemolysis assay) was 0.38%. The hemolysis at 30 min, 50 µg/mL (Hemolysis assay) was 3.12%, the hemolysis at 30 min, 100 µg/mL (Hemolysis assay) was 5.84% and the hemolysis at 30 min, 200 µg/mL (Hemolysis assay) was 6.16%. The hemolysis at 30 min, 300 µg/mL (Hemolysis assay) was 8.05%.
For `CC1(C)C2CC[C@@]1(C)C(=O)/C2=C/c1ccsc1` [Compound 12, (1R,3E)-1,7,7-trimethyl-3-[(thiophen-3-yl)methylidene]bicyclo[2.2.1]heptan-2-one], the IC50 [3] was 1025 ± 3.5 µM, the “Hemolysis, result in words” value (human erythrocytes) was “concentration dependent increase in hemolysis” and the hemolysis at 30 min, 10 µg/mL (Hemolysis assay) was 5.9%. For the same molecule, the hemolysis at 30 min, 25 µg/mL (Hemolysis assay) was 6.81%, the hemolysis at 30 min, 50 µg/mL (Hemolysis assay) was 7.92% and the hemolysis at 30 min, 100 µg/mL (Hemolysis assay) was 9.41%. The hemolysis at 30 min, 200 µg/mL (Hemolysis assay) was 10.2% and the hemolysis at 30 min, 300 µg/mL (Hemolysis assay) was 12.5%.
For `COc1cccc2c1C(=O)c1c(O)c3c(c(O)c1C2=O)C[C@@](O)(C(C)=O)C[C@@H]3O[C@H]1C[C@H](N)[C@H](O)[C@H](C)O1` [Daunorubicin, reference compound], the IC50 [1] was 15.1 ± 0.5 µM, the “Selectivity index (SI) HT-29” value [1] was 23.3 and the IC50 [4] was 13 ± 0.3 µM. For the same molecule, the “Selectivity index (SI) AGS” value [4] was 27.1, the IC50 [5] was 10.4 ± 0.4 µM and the “Selectivity index (SI) PC-3” value [5] was 33.9.
With `O=c1[nH]cc(F)c(=O)[nH]1` [Compound 5-FU, 5-fluorouracil, reference compound] the IC50 [1] was 2.9 ± 0.7 µM, the “Selectivity index (SI) HT-29” value [1] was 48.3 and the IC50 [4] was 56.1 ± 0.5 µM. The “Selectivity index (SI) AGS” value [4] was 2.5 and the IC50 [5] was 16.4 ± 0.6 µM.
With “Triton X-100 [Triton X-100 1%, reference compound]” the “Hemolysis (%)” value (human erythrocytes; 10 µg/mL) was 100%, the “Hemolysis (%)” value (human erythrocytes; 25 µg/mL) was 100% and the “Hemolysis (%)” value (human erythrocytes; 50 µg/mL) was 100%. For the same molecule, the “Hemolysis (%)” value (human erythrocytes; 100 µg/mL) was 100%, the “Hemolysis (%)” value (human erythrocytes; 200 µg/mL) was 100% and the “Hemolysis (%)” value (human erythrocytes; 300 µg/mL) was 100%.
For `CC1(C)C2CC[C@@]1(C)C(=O)/C2=C/c1ccoc1` [Compound 8, (1R,3E)-3-[(furan-3-yl)methylidene]-1,7,7-trimethylbicyclo[2.2.1]heptan-2-one], the IC50 [1] was > 100 µM, the IC50 [3] was 1344 ± 3.4 µM and the IC50 [4] was > 100 µM. For the same molecule, the IC50 [5] was > 100 µM, the hemolysis at 30 min, 10 µg/mL (Hemolysis assay) was 0% and the hemolysis at 30 min, 25 µg/mL (Hemolysis assay) was 2.53%. For the same molecule, the hemolysis at 30 min, 50 µg/mL (Hemolysis assay) was 6.29%, the hemolysis at 30 min, 100 µg/mL (Hemolysis assay) was 8.5% and the hemolysis at 30 min, 200 µg/mL (Hemolysis assay) was 9.74%. The hemolysis at 30 min, 300 µg/mL (Hemolysis assay) was 12.2%.
For `CC1(C)C2CC[C@]1(C)C(=O)/C2=C/c1ccoc1` [Compound 7, (1S,3E)-3-[(furan-3-yl)methylidene]-1,7,7-trimethylbicyclo[2.2.1]heptan-2-one], the IC50 [1] was > 100 µM, the IC50 [3] was 1046 ± 3.3 µM and the IC50 [4] was > 100 µM. For the same molecule, the IC50 [5] was > 100 µM, the hemolysis at 30 min, 10 µg/mL (Hemolysis assay) was 0% and the hemolysis at 30 min, 25 µg/mL (Hemolysis assay) was 0%. For the same molecule, the hemolysis at 30 min, 50 µg/mL (Hemolysis assay) was 0%, the hemolysis at 30 min, 100 µg/mL (Hemolysis assay) was 1.81% and the hemolysis at 30 min, 200 µg/mL (Hemolysis assay) was 3.12%. It also gave a hemolysis at 30 min, 300 µg/mL (Hemolysis assay) of 5.97%.
